# How the values were obtained:
# Caspase-7 = target: T1, Caspase-7 (Homo sapiens, UniProt P55210); assay: Inhibitory activity against caspase 7 using Ac-DEVD-AMC substrate
# T1 sequence (P55210 whole entry): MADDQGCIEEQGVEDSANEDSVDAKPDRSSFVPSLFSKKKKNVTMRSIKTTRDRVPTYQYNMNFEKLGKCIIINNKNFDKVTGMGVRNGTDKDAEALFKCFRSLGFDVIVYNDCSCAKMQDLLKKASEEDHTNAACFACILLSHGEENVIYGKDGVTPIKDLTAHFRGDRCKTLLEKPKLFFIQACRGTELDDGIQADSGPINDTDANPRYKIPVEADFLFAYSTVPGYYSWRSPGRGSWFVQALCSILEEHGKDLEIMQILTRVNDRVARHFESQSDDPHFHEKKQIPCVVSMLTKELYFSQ
# How it was run: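 Substrate solution held a further 10 mM 2-mercaptoethanol for full activation. Enzyme was used at a linear-range level. DMSO inhibitor dilutions (5% final) were preincubated 30 min on ice, then run 1–2 h at 37 °C. AMC read at 355/460 nm. Duplicates; IC50 is the mean of three runs.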
# Caspase-3 = target: T2, Caspase-3 (Homo sapiens, UniProt P42574); assay: Inhibitory activity against caspase 3 using Ac-DEVD-AMC substrate
# T2 sequence (P42574 whole entry): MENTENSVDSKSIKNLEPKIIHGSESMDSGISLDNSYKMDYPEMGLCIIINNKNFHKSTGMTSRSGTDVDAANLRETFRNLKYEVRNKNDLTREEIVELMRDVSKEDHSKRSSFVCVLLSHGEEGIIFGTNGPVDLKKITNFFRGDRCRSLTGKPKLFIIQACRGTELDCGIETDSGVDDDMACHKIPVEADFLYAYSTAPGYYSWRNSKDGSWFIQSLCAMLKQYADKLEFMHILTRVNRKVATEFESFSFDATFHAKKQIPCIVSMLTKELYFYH
# How it was run: (§1)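 Substrates at 10 µM: Ac-DEVD-AMC (caspase-3), Ac-VEID-AMC (caspase-6), Ac-IETD-AMC (caspase-8). Serially diluted inhibitors were preincubated 30 min on ice, then run 1–2 h at 37 °C in 5% final DMSO. AMC fluorescence ex 355/em 460 nm. Duplicates; IC50 averaged over three experiments.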
# Caspase-6 = target: T3, Caspase-6 (Homo sapiens, UniProt P55212); assay: Inhibitory activity against caspase 6 using Ac-VEID-AMC substrate; how it was run: as §1
# T3 sequence (P55212 whole entry): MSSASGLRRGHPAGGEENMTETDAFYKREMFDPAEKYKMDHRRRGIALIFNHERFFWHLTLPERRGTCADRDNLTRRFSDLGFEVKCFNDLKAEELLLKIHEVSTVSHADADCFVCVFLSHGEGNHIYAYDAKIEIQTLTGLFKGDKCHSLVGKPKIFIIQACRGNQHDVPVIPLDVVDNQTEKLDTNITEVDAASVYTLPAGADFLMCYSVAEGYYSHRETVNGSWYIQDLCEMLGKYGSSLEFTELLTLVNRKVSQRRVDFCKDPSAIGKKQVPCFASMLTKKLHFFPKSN
# Caspase-8 = Caspase-8 (Homo sapiens, UniProt Q14790); assay: Inhibitory activity against caspase 8 using Ac-IETD-AMC substrate; how it was run: as §1
# Chain of Caspase-8 (Q14790 217-374 limits assumed): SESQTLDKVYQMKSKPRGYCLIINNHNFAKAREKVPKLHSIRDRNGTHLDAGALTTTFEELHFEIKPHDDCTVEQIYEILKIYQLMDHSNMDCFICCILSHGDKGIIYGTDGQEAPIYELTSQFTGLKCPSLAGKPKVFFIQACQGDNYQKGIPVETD
# Chain of Caspase-8 (Q14790 385-479 limits assumed): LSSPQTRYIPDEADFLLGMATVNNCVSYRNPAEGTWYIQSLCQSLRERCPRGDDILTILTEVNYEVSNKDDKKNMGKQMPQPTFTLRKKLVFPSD
# Caspase-1 = target: T4, Caspase-1 (Homo sapiens, UniProt P29466); assay: Inhibitory activity against caspase 1 using Ac-YVAD-AMC substrate
# T4 sequence (P29466 whole entry): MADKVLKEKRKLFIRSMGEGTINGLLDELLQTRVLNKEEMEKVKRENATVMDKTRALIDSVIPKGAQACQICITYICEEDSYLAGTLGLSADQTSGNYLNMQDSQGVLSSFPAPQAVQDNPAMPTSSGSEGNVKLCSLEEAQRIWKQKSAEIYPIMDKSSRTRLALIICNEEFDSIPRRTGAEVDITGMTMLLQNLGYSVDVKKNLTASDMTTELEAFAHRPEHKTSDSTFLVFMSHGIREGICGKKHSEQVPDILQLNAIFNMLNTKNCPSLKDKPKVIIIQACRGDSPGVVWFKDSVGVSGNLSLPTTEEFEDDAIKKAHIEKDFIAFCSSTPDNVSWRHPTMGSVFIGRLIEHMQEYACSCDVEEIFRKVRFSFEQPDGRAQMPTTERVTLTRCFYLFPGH
# How it was run: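 Substrate solution carried an extra 10 mM 2-mercaptoethanol. Inhibitors in DMSO were preincubated 30 min on ice, then run 1–2 h at 37 °C. AMC was read at ex 355/em 460 nm. Duplicates; IC50 is the mean of three experiments.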
IC50 (Caspase-7) [µM],IC50 (Caspase-3) [µM],IC50 (Caspase-6) [µM],IC50 (Caspase-8) [µM],IC50 (Caspase-1) [µM],Structure (SMILES)
0.023,0.0121,> 5,> 50,> 50,O=C1C(=O)N(Cc2ccc(F)cc2)c2ccc(S(=O)(=O)N3CCC[C@H]3COc3ccccc3)cc21
–,–,> 5,> 50,> 10,O=C1Nc2ccc(S(=O)(=O)N3CC[C@H]3COc3ccccc3)cc2C1=O
–,–,> 5,> 50,> 50,CSc1ccc(CN2C(=O)C(=O)c3cc(S(=O)(=O)N4CC[C@H]4COc4ccccc4)ccc32)cc1
–,–,> 5,> 50,> 10,O=C1C(=O)N(Cc2ccccc2)c2ccc(S(=O)(=O)N3CCC[C@H]3COc3ccccc3)cc21
–,–,> 5,> 50,> 10,O=C1C(=O)N(Cc2cccc(F)n2)c2ccc(S(=O)(=O)N3CC[C@H]3COc3ccccc3)cc21
0.0141,0.0052,> 5,> 50,> 10,O=C1C(=O)N(Cc2ccccc2)c2ccc(S(=O)(=O)N3CCC[C@H]3COc3cccnc3)cc21
–,–,> 5,> 50,> 50,O=C1C(=O)N(Cc2cccc(F)n2)c2ccc(S(=O)(=O)N3CCC[C@H]3COc3ccccc3)cc21
–,–,> 5,> 50,> 50,O=C1C(=O)N(Cc2ccnc(F)c2)c2ccc(S(=O)(=O)N3CCC[C@H]3COc3ccccc3)cc21
–,–,> 5,> 50,> 10,O=C1C(=O)N(Cc2ccc(F)cc2)c2ccc(S(=O)(=O)N3CC[C@H]3COc3ccccc3)cc21
–,–,> 5,> 50,> 10,O=C1C(=O)N(Cc2ccccc2)c2ccc(S(=O)(=O)N3CC[C@H]3COc3ccccc3)cc21
0.31,0.119,> 5,> 50,> 20,CN1C(=O)C(=O)c2cc(S(=O)(=O)N3CCC[C@H]3COc3ccccc3)ccc21
0.041,0.0124,> 5,> 50,> 50,CSc1ccc(CN2C(=O)C(=O)c3cc(S(=O)(=O)N4CCC[C@H]4COc4ccccc4)ccc32)cc1
0.0348,0.012,> 5,> 50,> 50,CC(=O)Oc1ccc(CN2C(=O)C(=O)c3cc(S(=O)(=O)N4CCC[C@H]4COc4ccccc4)ccc32)cc1
0.0218,0.0145,> 5,> 50,> 10,COc1ccc(CN2C(=O)C(=O)c3cc(S(=O)(=O)N4CCC[C@H]4COc4ccccc4)ccc32)cc1
–,–,> 5,> 50,> 5,O=C1C(=O)N(Cc2ccc(O)cc2)c2ccc(S(=O)(=O)N3CCC[C@H]3COc3ccccc3)cc21
0.0233,0.0044,> 5,> 50,> 50,CSc1ccc(CN2C(=O)C(=O)c3cc(S(=O)(=O)N4CCC[C@H]4COc4cccnc4)ccc32)cc1
0.215,0.0583,> 5,> 50,> 5,O=C1Nc2ccc(S(=O)(=O)N3CCC[C@H]3COc3cccnc3)cc2C1=O
–,–,> 5,> 50,> 10,O=C1C(=O)N(Cc2ccccc2F)c2ccc(S(=O)(=O)N3CC[C@H]3COc3ccccc3)cc21
–,–,> 5,> 50,> 50,O=C1C(=O)N(Cc2ccc(F)nc2)c2ccc(S(=O)(=O)N3CCC[C@H]3COc3ccccc3)cc21
0.142,0.0204,> 5,> 50,> 5,O=C1Nc2ccc(S(=O)(=O)N3CCC[C@H]3COc3ccncc3)cc2C1=O
–,–,> 5,> 50,> 50,COc1ccc(CN2C(=O)C(=O)c3cc(S(=O)(=O)N4CC[C@H]4COc4ccccc4)ccc32)cc1
0.0949,0.0233,> 5,> 50,> 10,CN1C(=O)C(=O)c2cc(S(=O)(=O)N3CCC[C@H]3COc3cccnc3)ccc21
0.0151,0.0039,> 5,> 50,> 10,COc1ccc(CN2C(=O)C(=O)c3cc(S(=O)(=O)N4CCC[C@H]4COc4cccnc4)ccc32)cc1
–,–,> 5,> 50,> 10,O=C1Nc2ccc(S(=O)(=O)N3CCC[C@H]3COc3ccccc3)cc2C1=O
0.0151,0.0084,> 5,> 50,> 10,O=C1C(=O)N(Cc2ccc(F)cc2)c2ccc(S(=O)(=O)N3CCC[C@H]3COc3cccnc3)cc21
–,–,> 5,> 50,> 10,CN1C(=O)C(=O)c2cc(S(=O)(=O)N3CC[C@H]3COc3ccccc3)ccc21
–,–,> 5,> 50,> 50,O=C1C(=O)N(Cc2ccc(F)nc2)c2ccc(S(=O)(=O)N3CC[C@H]3COc3ccccc3)cc21
–,–,> 5,> 50,> 50,O=C1C(=O)N(Cc2ccnc(F)c2)c2ccc(S(=O)(=O)N3CC[C@H]3COc3ccccc3)cc21

# — ChEMBL document CHEMBL1141199, “N-benzylisatin sulfonamide analogues as potent caspase-3 inhibitors: synthesis, in vitro activity, and molecular modeling studies” (J Med Chem, 2005)
